Assay results reported in ChEMBL document CHEMBL3608243, “Synthesis of novel cationic spermine-conjugated phosphotriester oligonucleotide for improvement of cell membrane permeability” (Bioorg Med Chem Lett, 2015).

Assays:
[1] = Stability in 28% NH3 aq, incubated for 2 hrs at room temperature assessed as compound degradation by reversed-phase HPLC method; format: physicochemical
In short: (§1)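 Untreated and treated dimers compared by reversed-phase HPLC on a C18 column, eluted with a linear 5–25% acetonitrile gradient over 20 min in 50 mM triethylammonium acetate, pH 7.0.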

[2] = Stability in 28% NH3 aq, 55 degC incubated for 8 hrs assessed as compound degradation in to PDE dimer d(TpT) by reversed-phase HPLC method; format: physicochemical; in short: as §1
[3] = test system: Serum; experiment: Stability in 10% FBS assessed as compound degradation at 5 nmol incubated for 180 mins by reversed-phase HPLC method; format: ADME, cell-free, Bos taurus; settings: cattle, 3 h
In short: (§2)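 Dimers incubated with snake venom phosphodiesterase or in 10% fetal bovine serum, then reactions analysed by reversed-phase HPLC; peak areas of intact dimer used to give the fraction of intact dimer over time.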

[4] = Stability assessed as snake venom phosphodiesterase-mediated compound degradation at 5 nmol incubated for 180 mins by reversed-phase HPLC method; format: ADME; settings: serpentes, 3 h; in short: as §2
[5] = test system: A549; experiment: Permeability in human A549 cells assessed as relative fluorescence intensity at 10 uM incubated for 8 hrs at 37 degC in presence of serum free medium by spectrofluorometry; format: ADME, cell-based; settings: a549, 8 h
In short: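 A549 cells exposed to TAMRA-labeled oligonucleotides (in 10 mM Tris–HCl, 1 mM EDTA, pH 8) without transfection reagent; after incubation, PBS wash, lysis and lysate fluorescence read on a spectrofluorometer; n = 4.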

[6] = Solubility in water; format: physicochemical; settings: buffer

COP(=O)(OC[C@H]1O[C@@H](n2cc(C)c(=O)[nH]c2=O)C[C@@H]1O)O[C@H]1C[C@H](n2cc(C)c(=O)[nH]c2=O)O[C@@H]1CO (stereo partly drawn)
Stability [1]: Unstable | Stability [2]: Unstable

CCOP(=O)(OC[C@H]1O[C@@H](n2cc(C)c(=O)[nH]c2=O)C[C@@H]1O)O[C@H]1C[C@H](n2cc(C)c(=O)[nH]c2=O)O[C@@H]1CO (stereo partly drawn)
Stability [1]: Stable | Stability [2]: Stable | Stability [3]: Stable | Stability [4]: Stable

Cc1cn([C@H]2C[C@H](OP(=O)(O)OC[C@H]3O[C@@H](n4cc(C)c(=O)[nH]c4=O)C[C@@H]3O)[C@@H](CO)O2)c(=O)[nH]c1=O
Stability [3]: Unstable | Stability [4]: Unstable

Cc1cn([C@H]2C[C@H](OP(=O)(O)OC[C@H]3O[C@@H](n4cc(C)c(=O)[nH]c4=O)C[C@@H]3OP(=O)(O)OC[C@H]3O[C@@H](n4cc(C)c(=O)[nH]c4=O)C[C@@H]3OP(=O)(O)OC[C@H]3O[C@@H](n4cc(C)c(=O)[nH]c4=O)C[C@@H]3OP(=O)(O)OC[C@H]3O[C@@H](n4cc(C)c(=O)[nH]c4=O)C[C@@H]3OP(=O)(O)OC[C@H]3O[C@@H](n4cc(C)c(=O)[nH]c4=O)C[C@@H]3OP(=O)(O)OC[C@H]3O[C@@H](n4cc(C)c(=O)[nH]c4=O)C[C@@H]3OP(=O)(O)OC[C@H]3O[C@@H](n4cc(C)c(=O)[nH]c4=O)C[C@@H]3OP(=O)(O)OC[C@H]3O[C@@H](n4cc(C)c(=O)[nH]c4=O)C[C@@H]3OP(=O)(O)OC[C@H]3O[C@@H](n4cc(C)c(=O)[nH]c4=O)C[C@@H]3OP(=O)(O)OCCC(O)COCCCNC(=O)c3ccc(C(=O)O)c(C4=C5C=CC(=[N+](C)C)C=C5OC5C=C(N(C)C)C=CC45)c3)[C@@H](COP(=O)(O)O)O2)c(=O)[nH]c1=O (stereo partly drawn)
Flu intensity [5]: 1

Cc1cn([C@H]2C[C@H](OP(=O)(O)OC[C@H]3O[C@@H](n4cc(C)c(=O)[nH]c4=O)C[C@@H]3OP(=O)(O)OC[C@H]3O[C@@H](n4cc(C)c(=O)[nH]c4=O)C[C@@H]3OP(=O)(O)OC[C@H]3O[C@@H](n4cc(C)c(=O)[nH]c4=O)C[C@@H]3OP(=O)(O)OC[C@H]3O[C@@H](n4cc(C)c(=O)[nH]c4=O)C[C@@H]3OP(=O)(O)OC[C@H]3O[C@@H](n4cc(C)c(=O)[nH]c4=O)C[C@@H]3OP(=O)(O)OC[C@H]3O[C@@H](n4cc(C)c(=O)[nH]c4=O)C[C@@H]3OP(=O)(O)OC[C@H]3O[C@@H](n4cc(C)c(=O)[nH]c4=O)C[C@@H]3OP(=O)(O)OC[C@H]3O[C@@H](n4cc(C)c(=O)[nH]c4=O)C[C@@H]3OP(=O)(O)OC[C@H]3O[C@@H](n4cc(C)c(=O)[nH]c4=O)C[C@@H]3OP(=O)(O)OCCC(O)COCCCNC(=O)c3ccc(C(=O)O)c(C4=C5C=CC(=[N+](C)C)C=C5OC5C=C(N(C)C)C=CC45)c3)[C@@H](COP(=O)(O)OCCCCNCCCNCCCCNCCCNCCCCO)O2)c(=O)[nH]c1=O (stereo partly drawn)
Flu intensity [5]: 5.45

CCOP(=O)(OC[C@H]1O[C@@H](n2cc(C)c(=O)[nH]c2=O)C[C@@H]1OP(=O)(OCC)OC[C@H]1O[C@@H](n2cc(C)c(=O)[nH]c2=O)C[C@@H]1OP(=O)(OCC)OC[C@H]1O[C@@H](n2cc(C)c(=O)[nH]c2=O)C[C@@H]1OP(=O)(OCC)OC[C@H]1O[C@@H](n2cc(C)c(=O)[nH]c2=O)C[C@@H]1OP(=O)(OCC)OC[C@H]1O[C@@H](n2cc(C)c(=O)[nH]c2=O)C[C@@H]1OP(=O)(OCC)OC[C@H]1O[C@@H](n2cc(C)c(=O)[nH]c2=O)C[C@@H]1OP(=O)(OCC)OC[C@H]1O[C@@H](n2cc(C)c(=O)[nH]c2=O)C[C@@H]1OP(=O)(OCC)OC[C@H]1O[C@@H](n2cc(C)c(=O)[nH]c2=O)C[C@@H]1OP(=O)(OCC)OC[C@H]1O[C@@H](n2cc(C)c(=O)[nH]c2=O)C[C@@H]1OP(=O)(O)OCCC(O)COCCCNC(=O)c1ccc(C(=O)O)c(C2=C3C=CC(=[N+](C)C)C=C3OC3C=C(N(C)C)C=CC23)c1)O[C@H]1C[C@H](n2cc(C)c(=O)[nH]c2=O)O[C@@H]1COP(=O)(O)O (stereo partly drawn)
Flu intensity [5]: 16

CCOP(=O)(OC[C@H]1O[C@@H](n2cc(C)c(=O)[nH]c2=O)C[C@@H]1OP(=O)(OCC)OC[C@H]1O[C@@H](n2cc(C)c(=O)[nH]c2=O)C[C@@H]1OP(=O)(OCC)OC[C@H]1O[C@@H](n2cc(C)c(=O)[nH]c2=O)C[C@@H]1OP(=O)(OCC)OC[C@H]1O[C@@H](n2cc(C)c(=O)[nH]c2=O)C[C@@H]1OP(=O)(OCC)OC[C@H]1O[C@@H](n2cc(C)c(=O)[nH]c2=O)C[C@@H]1OP(=O)(OCC)OC[C@H]1O[C@@H](n2cc(C)c(=O)[nH]c2=O)C[C@@H]1OP(=O)(OCC)OC[C@H]1O[C@@H](n2cc(C)c(=O)[nH]c2=O)C[C@@H]1OP(=O)(OCC)OC[C@H]1O[C@@H](n2cc(C)c(=O)[nH]c2=O)C[C@@H]1OP(=O)(OCC)OC[C@H]1O[C@@H](n2cc(C)c(=O)[nH]c2=O)C[C@@H]1OP(=O)(O)OCCC(O)COCCCNC(=O)c1ccc(C(=O)O)c(C2=C3C=CC(=[N+](C)C)C=C3OC3C=C(N(C)C)C=CC23)c1)O[C@H]1C[C@H](n2cc(C)c(=O)[nH]c2=O)O[C@@H]1COP(=O)(O)OCCCCNCCCNCCCCNCCCNCCCCO (stereo partly drawn)
solubility [6]: soluble | Flu intensity [5]: 33.1
